High-throughput results from PubChem.
SUMO1-SIM PPI = alters human SUMO1 binding to SIM partners. inhibition, % at 20 µM. actives 0.33% (n = 360,000). P63165. SUMO1 binding to a labelled peptide, TR-FRET, 1 h; in the data active = inhibition above about 37%
Target sequence (P63165 whole entry, looked up): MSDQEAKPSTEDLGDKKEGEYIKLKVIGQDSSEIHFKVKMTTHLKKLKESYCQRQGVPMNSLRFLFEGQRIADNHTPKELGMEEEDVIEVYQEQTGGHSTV
DNMT1 block = inhibitors of human DNMT1; DNMT1 molecular beacon, Hinp1I cleavage, fluorescence; inhibition (reported as % activation of signal), % at 10 µM; actives 0.83% (n = 360,000); in the data active = inhibition above about 50%
STEP inh = STEP (human) phosphatase inhibition; P54829; recombinant STEP, OMFP fluorogenic substrate, fluorescence; inhibition, % at 20 µM; actives 0.25% (n = 360,000);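 active = inhibition at 20 µM, scaled per plate between control wells, above about 37%, limit read from the data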;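 note: 0% = DMSO with enzyme and substrate and 100% = substrate only without enzyme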
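Test system: STEP tyrosine phosphatase / Reagent: OMFP at 25 µM / Doses: 20 µM, 1% DMSO / Read-out: percent inhibition scaled to no-enzyme and uninhibited-enzyme controls, plate-pattern corrected / Detection: FITC-channel fluorescence of OMFP product / Medium: Bis-Tris buffer pH 6.0, 2.5 mM DTT, 0.005% Tween 20 / Schedule: 20 min at room temperature, dark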
Scp-1 inhibitor = Scp-1 (human) phosphatase inhibition. Q9GZU7. Recombinant Scp1, phosphopeptide, malachite green phosphate absorbance. inhibition, % at 20 µM. actives 0.88% (n = 340,000);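 active = inhibition above about 50% at 20 µM, limit read from the data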;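 note: plate controls were DMSO wells with enzyme for no effect and wells lacking enzyme for full effect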
Target sequence (Q9GZU7 76-261 limits assumed): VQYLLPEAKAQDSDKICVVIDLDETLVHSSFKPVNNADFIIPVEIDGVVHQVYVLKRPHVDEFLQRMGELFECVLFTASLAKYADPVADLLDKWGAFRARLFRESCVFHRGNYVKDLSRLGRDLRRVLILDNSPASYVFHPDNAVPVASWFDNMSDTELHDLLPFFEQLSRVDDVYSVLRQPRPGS
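Assay system: SCP-1 catalytic fragment, aa 76-261 | Buffer or medium: Tris acetate buffer pH 5.5 with MgCl2 and Tween-20 | Compound: One concentration, 20 µM, with 1.0% DMSO | Also added: Phospho 17-mer peptide substrate | Signal: Absorbance at 630 nm | Incubation: 45 min enzyme reaction at room temperature | Measure: % inhibition of SCP-1 phosphate liberation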
LMPTP inh = LMPTP (human) inhibition | actives 0.22% (n = 360,000) | recombinant LMPTP-A, OMFP fluorogenic substrate, fluorescence intensity | AID 651560 | inhibition, % at 20 µM;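 active = compounds that cut the enzyme signal by at least half of the control window in the single-dose screen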;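 note: plate controls were DMSO wells with enzyme plus substrate for no effect and substrate without enzyme for full effect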
Target sequence (P24666 whole entry, looked up): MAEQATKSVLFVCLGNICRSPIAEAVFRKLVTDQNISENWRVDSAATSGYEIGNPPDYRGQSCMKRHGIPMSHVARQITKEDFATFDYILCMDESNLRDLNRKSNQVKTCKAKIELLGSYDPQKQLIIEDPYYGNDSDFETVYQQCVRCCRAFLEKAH
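test system = LMPTP-A | amount = 0.625 nM LMPTP-A final | reagent = fluorogenic phosphatase substrate OMFP at 400 µM final | incubation = 50 min at room temperature | benchmarks = no-enzyme low control, uninhibited high control | medium = Bis-Tris pH 6.0, DTT, detergent | signal = fluorescence intensity of OMFP turnover product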
Beacon interf DR = beacon fluorescence artifact, dose response counter-screen; shares compounds with DNMT1 block; molecular beacon fluorescence, spectral interference counter-screen; IC50, µM; 200 tested, under 10 active; call rule not given here
DNMT1 confirm = confirmation of human DNMT1 inhibitors; AID 602385; actives 8% (n = 2,300); inhibition, % at 10 µM; DNMT1 molecular beacon HinP1I cleavage, fluorescence; shares compounds with DNMT1 block;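 active = average inhibition of at least 30% in the single-concentration confirmation test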
DNMT1 interf = beacon fluorescence artifact counter-screen; AID 602387; actives 1% (n = 2,300); DNMT1 molecular beacon spectral interference counterscreen, fluorescence 485/520; activation (fluorescence interference), % at 10 µM; shares compounds with DNMT1 block;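 active = activation of at least 30% at 10 µM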;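 note: DNMT1 catalytic domain with a HinP1I cleavage step and a FAM/dabcyl DNA beacon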
Starred values were filed as active, the others as inactive; / = no result shown. Rows were chosen to be rich in hits. Some 1.7% of all compounds tested hit in one or more screens of this group.

SMILES | SUMO1-SIM PPI | DNMT1 block | STEP inh | Scp-1 inhibitor | LMPTP inh | DNMT1 confirm | DNMT1 interf | others
COc1ccc(-n2nc(C(=O)NCC(=O)Nc3cccc(Cl)c3)c3ccccc3c2=O)cc1OC | -65 | 60* | 10 | 38 | 34 | -3 | -7
COc1ccc(S(=O)(=O)NCc2ccc3c(c2)cc(C)n3C)cc1 | -20 | 59* | 2 | -7 | 36 | 0 | 15
Cc1cc2nc(-c3ccc(SCC(=O)Nc4ccc(S(=O)(=O)N5CCCC5)cc4)nc3)[nH]c2cc1C | -4 | 66* | -3 | -5 | 5 | -7 | -13
Cc1ccc(Cl)cc1NC(=O)COC(=O)C1CCCC1 | -4 | 55* | -2 | 0 | -1 | 3 | 1
Cc1ccc(NC(=O)CSC(C)c2nc3ccccc3c(=O)[nH]2)cc1 (configuration not stated) | -7 | 2 | -1 | -2 | 0 | / | /
O=C(O)c1ccc2nc(-c3ccco3)c(-c3ccco3)nc2c1 | 40* | 100* | 34 | 47 | 6 | 5 | 2
CCOc1ccc(Br)cc1C(=O)Nc1ccc(C(=O)NCC(C)C)cc1 | -4 | 63* | -6 | 3 | -2 | 4 | 4
O=C(O)C(O)c1ccccc1 (configuration not stated) | 5 | 2 | -3 | -6 | -1 | / | /
O=C(CN1C(=O)S/C(=C\c2ccc(-c3cc(C(=O)O)ccc3Cl)o2)C1=O)Nc1ccc2c(c1)OCO2 | 114* | 97* | 90* | / | 74* | 22 | -13 | Beacon interf DR=>99
O=C(COC(=O)CNC(=O)c1cccc(OC(F)F)c1)NCc1ccc2c(c1)OCO2 | -3 | -1 | -3 | -6 | -1 | / | /
Cc1cc2cc(CNC(=O)Nc3ccccc3)ccc2n1C | -6 | 54* | 3 | 3 | 6 | 2 | 5
Cc1[nH]n(-c2ccccc2)c(=O)c1C=Nc1ccc(S(=O)(=O)N=C(N)N)cc1 | -4 | -3 | -4 | -2 | -1 | / | /
c1ccc(CCNc2cc(-c3ccc4ccccc4c3)nc3ccnn23)nc1 | -9 | -3 | -2 | / | 2 | / | /
C[C@@H]1CN([C@@H](C)CO)C(=O)c2cc(NC(=O)C3CCCCC3)ccc2O[C@@H](C)CCCCO[C@@H]1CN(C)Cc1ccncc1 | 2 | 1 | 0 | / | -3 | / | /
O=C1c2ccccc2C(=O)c2c1cccc2N1CCCC1 | -18 | -10 | 2 | 1 | 5 | / | /
CC(=O)Nc1cc(-c2ccccc2N(C)C)cn2c(-c3ccc(S(C)(=O)=O)cc3)cnc12 | -24 | 189* | -22 | / | 2 | 5 | 12
O=C(NCCCN1CCCC1=O)c1ccccc1OCc1ccc(Cl)cc1Cl | 5 | 5 | 3 | -1 | 0 | / | /
CCN(CC)c1ccc2cc(C(C)=O)c(=O)oc2c1 | -19 | 27 | -19 | -8 | 2 | / | /
COc1cc(CCNC(=O)c2cnn3ccccc23)cc(OC)c1OC | 0 | 80* | 1 | -13 | 0 | 1 | 0
CN(C)S(=O)(=O)c1ccc(N2CCCC2)c(C(=O)NC2CCCCC2)c1 | 5 | -1 | -3 | -3 | 0 | / | /
CCO[C@@H]1OC(C(N)=O)=C[C@H](c2ccc(C(F)(F)F)cc2)[C@H]1CCCO | -1 | 71* | -4 | -3 | -2 | 1 | 0
CCc1ccc(N(CC(=O)NC(C)(C)C)C(=O)CCC(=O)Nc2ccccn2)cc1 | -3 | 60* | 1 | -9 | -1 | 1 | -1
COc1cc2oc(=O)cc(-c3ccc(-c4ccc(OC(F)(F)F)cc4)cc3)c2c(OC)c1OC | 4 | 61* | 3 | -8 | 13 | 0 | 1
Cc1ccc2nc(-c3ccc(C#N)cc3)c(Cc3ccccc3C(F)(F)F)n2c1 | 10 | -16 | 0 | / | 9 | / | /
